Consider twelve compounds from publication PMC11500731 (RSC Advances, 2024).

Assay [1] concerns HEPG2. Description: Cytotoxicity assay. It counts as cell-based, human. The note with it: read-out: IC50 (50% inhibitory concentration), HEPG2. The method, boiled down: (§1)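 HepG2 cells (DMEM) or MCF-7 cells (RPMI-1640), each with 10% FBS, at 37 °C and 5% CO2. Cells were trypsinised, counted by trypan blue and seeded at 2.5 × 10^3 cells/well overnight. Test compound at 100, 50, 25, 12.5, 6.25 and 0 μM in 1% FBS medium, quadruplicate, 48 h. Adherent cells stained with 0.02% crystal violet, washed with water, dye dissolved in 1% SDS, A595. IC50 by linear regression of concentration against inhibition rate.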

For assay [2], the system named is MCF-7. Description: Cytotoxicity assay. It counts as cell-based, human. The note with it: read-out: IC50 (50% inhibitory concentration), MCF-7. In short, it runs like this:
as §1

Assay [3] concerns MDA-MB-231. Description: Cytotoxicity assay. It counts as cell-based. The note with it: read-out: IC50 (50% inhibitory concentration), MDA-MB-231; human breast cancer, 48 hours, 1% FBS, mean ± SD. In short, it runs like this:
(§2)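 Cells grown at 37 °C, 5% CO2 with 10% FBS (HepG2.2.15 in DMEM; MDA-MB-231 in DMEM/F12 1:1) and trypsinised and trypan blue-counted 24 h before. Seeded at 2.5 × 10^3 per well overnight, then exposed in quadruplicate to 100–6.25 μM plus 0 μM in 1% FBS medium for 48 h. Crystal violet stain, water wash, SDS solubilisation, A595. IC50 from linear regression of concentration against inhibition rate.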

The test system of assay [4] is HEPG2.2.15. Description: Cytotoxicity assay. The conditions noted are these: read-out: IC50 (50% inhibitory concentration), HEPG2.2.15; human hepatocellular carcinoma, HBV transformed, 48 hours, 1% FBS, mean ± SD. The class given is cell-based. The method, boiled down: as §2
Assay [5] concerns the target SARS-CoV-2 3CL protease (Severe acute respiratory syndrome coronavirus 2, UniProt P0DTD1). Nature of the assay: In vitro inhibitory activity assay of 3CL protease. It counts as biochemical. The conditions noted are these: read-out: inhibitory activity against 3CL protease.
Where [6] appears, read: human hepatocellular carcinoma, 48 hours, 1% FBS, mean ± SD.
Where [7] appears, read: human breast cancer, 48 hours, 1% FBS, mean ± SD.

Read-outs that look alike come from different tables or passages of the source. Bounds are passed on as bounds.

For the compound “3-(((1-(2-Hydroxyethyl)-5-nitro-1H-benzo[d]imidazole-2-yl)methyl)thio)-2-(pyridin-3-ylmethyl)isoquinolin-1(2H)-one [9c]”, the IC50 in assay [1] (setting [6]), in assay [2] (setting [7]), in assay [3] and in assay [4] was > 100 µM throughout.
As for “3-(((1H-Benzo[d]imidazole-2-yl)methyl)thio)-2-(pyridin-3-ylmethyl)isoquinolin-1(2H)-one [9a]”, the IC50 in assay [1] (setting [6]), in assay [2] (setting [7]), in assay [3] and in assay [4] was > 100 µM throughout.
In the case of `O=C(Cn1cnc2ccccc2c1=O)Nc1ccc(O)cc1[N+](=O)[O-]` [4a, N-(4-Hydroxy-2-nitrophenyl)-2-(4-oxoquinazolin-3(4H)-yl)acetamide], the IC50 in assay [1] (Homo sapiens, HepG2, 48 h) is > 100 µM; in assay [2] (Homo sapiens, MCF7, 48 h) it was > 100 µM. Moreover, the inhibition at 50 µM in assay [5] is > 50%.
`O=C(Cn1cnc2ccccc2c1=O)Nc1cc(Cl)ccc1O` [4b, N-(5-Chloro-2-hydroxyphenyl)-2-(4-oxoquinazolin-3(4H)-yl)acetamide]: the IC50 was > 100 µM in assay [1] (Homo sapiens, HepG2, 48 h) and > 100 µM in assay [2] (Homo sapiens, MCF7, 48 h).
Consider `COc1ccc(NC(=O)Cn2cnc3ccccc3c2=O)c([N+](=O)[O-])c1` [4c, N-(4-methoxy-2-nitrophenyl)-2-(4-oxoquinazolin-3(4H)-yl)acetamide], for which the IC50 is > 100 µM in assay [1] (Homo sapiens, HepG2, 48 h) and > 100 µM in assay [2] (Homo sapiens, MCF7, 48 h). In assay [5], the inhibition at 50 µM was > 50%.
Regarding `Cc1ccc(NC(=O)Cn2cnc3ccccc3c2=O)c(O)c1` [4d, N-(2-Hydroxy-4-methylphenyl)-2-(4-oxoquinazolin-3(4H)-yl)acetamide], the IC50 in assay [1] (Homo sapiens, HepG2, 48 h) was > 100 µM; in assay [2] (Homo sapiens, MCF7, 48 h), > 100 µM.
In the case of `O=C(Cn1cnc2ccccc2c1=O)Nc1ccccc1O` [4e, N-(2-Hydroxyphenyl)-2-(4-oxoquinazolin-3(4H)-yl)acetamide], the IC50 in assay [1] (Homo sapiens, HepG2, 48 h) was 54.9 ± 15.2 µM; in assay [2] (Homo sapiens, MCF7, 48 h), > 100 µM.
For `O=C(Cn1cnc2ccccc2c1=O)Nc1ncccc1O` [4f, N-(3-Hydroxypyridin-2-yl)-2-(4-oxoquinazolin-3(4H)-yl)acetamide], the IC50 in assay [1] (Homo sapiens, HepG2, 48 h) was > 100 µM; in assay [2] (Homo sapiens, MCF7, 48 h), > 100 µM.
Consider `COc1ccc(NC(=O)Cn2cnc3ccccc3c2=O)c(N)c1` [4g, N-(2-Amino-4-methoxyphenyl)-2-(4-oxoquinazolin-3(4H)-yl)acetamide], for which the IC50 was > 100 µM in assay [1] (Homo sapiens, HepG2, 48 h) and > 100 µM in assay [2] (Homo sapiens, MCF7, 48 h).
On to `O=C(Cn1cnc2ccccc2c1=O)NCc1cccnc1` [4h, 2-(4-Oxoquinazolin-3(4H)-yl)-N-(pyridin-3-ylmethyl)acetamide], for which the IC50 was 51.4 ± 10.2 µM in assay [1] (Homo sapiens, HepG2, 48 h) and 58.2 ± 8.04 µM in assay [2] (Homo sapiens, MCF7, 48 h).
The matching figures for `O=C(Cn1cnc2ccccc2c1=O)Nc1nccs1` [4i, 2-(4-Oxoquinazolin-3(4H)-yl)-N-(thiazol-2-yl)acetamide]: 47.7 ± 16.2 µM and > 100 µM.
Taken in the same sequence, the figures for `O=c1c2ccccc2nc(S)n1Cc1cccnc1` [compound 5, 2-Mercapto-3-(pyridin-3-ylmethyl)quinazolin-4(3H)-one] were > 100 µM and > 100 µM.
